# MBD2 DNA inh – blocks human MBD2 binding to methylated DNA. inhibition, % at 4.4 µM. TR-FRET, MBD2 binding to methylated oligonucleotide. 0.31% of 370,000 active; in the data active = inhibition above about 13%
# Target sequence (Q9UBB5 whole entry, looked up): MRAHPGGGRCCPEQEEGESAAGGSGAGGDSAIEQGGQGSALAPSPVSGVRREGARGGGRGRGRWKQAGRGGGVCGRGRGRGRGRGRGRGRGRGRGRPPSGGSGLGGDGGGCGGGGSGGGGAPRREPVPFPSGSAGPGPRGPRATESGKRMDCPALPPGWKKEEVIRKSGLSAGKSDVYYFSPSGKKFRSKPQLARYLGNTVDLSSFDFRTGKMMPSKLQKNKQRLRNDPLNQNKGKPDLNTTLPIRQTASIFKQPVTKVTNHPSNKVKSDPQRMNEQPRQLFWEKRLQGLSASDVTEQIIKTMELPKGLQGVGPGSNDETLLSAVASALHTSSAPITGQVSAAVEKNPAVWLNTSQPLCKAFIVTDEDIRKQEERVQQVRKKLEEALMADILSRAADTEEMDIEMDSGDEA
# LEDGF integ inh – blocks HIV-1 LEDGF/p75-dependent DNA integration. TR-FRET IN-LEDGF/p75 DNA integration, Eu/Cy5. inhibition, % at 3.7 µM. 0.64% of 370,000 active. AID 743269;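 active = inhibition above the screen-wide mean plus 3 SD, cut at about 13% in these data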;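 note: signal is the Cy5 over europium emission ratio at 671 and 618 nm; 0% = plate median of compound wells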
# UHRF1 binding – UHRF1 methyl-DNA binding inhibition | UHRF1 binding to methylated oligo, TR-FRET | 0.75% of 370,000 active | inhibition, % at 4.4 µM | Q96T88 | AID 687016; in the data active = inhibition above about 21%;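 note: UHRF1 SRA domain binding a hemimethylated CpG hairpin DNA probe; 0% = median of test compound wells and 100% = reference inhibitor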
# NSD2 HMT inh – NSD2 (human) methyltransferase inhibition; O96028; NSD2 peptide methylation, AlphaScreen, 120 min; inhibition, % at 12.5 µM; 0.54% of 310,000 active; AID 743445; in the data active = inhibition above about 50%
# TDP2 absorb – TDP2 (human) inhibition, absorbance primary screen; O95551; recombinant TDP2, T5PNP hydrolysis, p-nitrophenol absorbance 415 nm; inhibition, % at 12.8 µM; 0.34% of 370,000 active;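 active = inhibition above the mean of all tested compounds plus 3 SD, set per campaign, cut at about 25% in these data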;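 note: 0% = DMSO with enzyme and 100% = buffer with substrate but no TDP2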
#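 System – recombinant human TDP2 · Quantity – TDP2 enzyme at 120 nM final · Doses – single concentration, 12.8 µM nominal, with 1% DMSO · Incubation – 2 h at 37 °C · Measured by – epi absorbance of p-nitrophenol freed from T5PNP by hydrolysis · Read-out – % inhibition relative to enzyme-containing and enzyme-free wells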
# Casp6 inh – inhibitors of human caspase-6; inhibition, % at 12.5 µM; purified caspase-6, Z-VEID-R110 cleavage fluorescence; P55212; AID 686996; 0.53% of 350,000 active;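 active = mean inhibition across replicates at least about 35%, with every replicate also reaching that limit, limit read from the data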;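 note: 0% = median of neutral control wells and 100% = no fluorescence left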
# * = called active by the depositor; . = no result given. Sampled rows, rich in hits. Any-hit rate of the full collection: about 1.9%.
SMILES,MBD2 DNA inh,LEDGF integ inh,UHRF1 binding,NSD2 HMT inh,TDP2 absorb,Casp6 inh
COc1cccc(S(=O)(=O)N2CC[C@@H]3[C@H]2c2cc(C#Cc4cccnc4)ccc2N[C@@H]3CO)c1,.,.,.,.,.,-1
CN(Cc1ccncc1)C(=O)[C@@H]1CCCN1C(=O)[C@@H]1CCCN1,4,-4,22*,.,1,0
O=C1C(Cl)=C(NCc2cccnc2)C(=O)c2ccccc21,-27,5,-17,48,11,87*
CCOc1ccc(-c2cn[nH]c2N)cc1,.,.,.,0,.,-3
Cc1cccc(C)c1N=Nc1c(C)cc(O)cc1C,3,0,0,58*,-2,3
C[C@@H]1CN([C@H](C)CO)C(=O)c2cc(C#CC3(O)CCCC3)cnc2O[C@@H]1CN(C)C(=O)Cc1ccncc1,.,.,.,.,.,0
CCC(=O)Nc1ccc(C2=NNC(=NCC3CCCO3)SC2)cc1 (stereo not drawn),.,.,.,-7,.,.
C[C@H]1CN([C@@H](C)CO)C(=O)c2c(c3ccccc3n2C)-c2ccccc2CO[C@H]1CN(C)CC1CC1,.,.,.,.,.,-1
CC(=O)Nc1ccc(NC(=O)C(C)OC(=O)c2ccccc2NS(=O)(=O)c2cccs2)cc1 (stereo not drawn),1,-5,0,-1,10,3
CN1CCc2cc3c(c4c2[C@H]1[C@H](O)c1ccccc1-4)OCO3,66*,9,35*,.,4,49*
CSc1ccccc1NC(=O)CN(C)C(=O)/C=C/c1ccccc1,7,-3,0,11,5,36*
Cc1noc(C)c1NC(=O)Nc1cccc2c1O[C@H](CN(C)C(=O)Nc1cccc3ccccc13)[C@H](C)CN([C@@H](C)CO)C2=O,.,.,.,.,.,1
CN1CCCC1=Nc1ccccc1,0,-1,-2,0,-1,-3
C[C@@H]1CCCCO[C@@H](CN(C)C(=O)Nc2ccccc2)[C@@H](C)CN([C@H](C)CO)C(=O)c2cc(NS(C)(=O)=O)ccc2O1,.,.,.,.,.,2
O=C1c2ccccc2-c2nc3ccccc3nc21,-20,0,-25,12,10,.
CCS(=O)(=O)N1CC2(C1)CN(S(=O)(=O)c1cn(C)cn1)[C@H](CO)c1[nH]c3cc(OC)ccc3c12,.,.,.,.,.,1
CCCNC(=O)C[C@@H]1CC[C@H]2[C@H](COc3ccc(NC(=O)c4cc(C)on4)cc3C(=O)N2C)O1,.,.,.,.,.,0
CNC[C@@H]1Oc2cc(C#CC(C)(C)O)ccc2S(=O)(=O)N([C@H](C)CO)C[C@H]1C,.,.,.,.,.,0
CCN(CC)C(=O)Oc1ccc2oc(=O)cc(-c3cc4cccc(OC)c4o3)c2c1,4,-1,21*,-3,-12,1
O=Cc1ccc(-c2cccs2)s1,-3,5,1,.,-11,5
N#Cc1c(-c2ccco2)ccn(Cc2cccc(F)c2)c1=O,8,5,23*,.,-9,3
O=C(c1ccccc1)N1CCC(=O)N1c1ccccc1,1,-2,37*,-3,-3,.
COc1cccc(CC2(CO)CCCN(Cc3ccccc3Cl)C2)c1 (stereo not drawn),-4,3,-1,0,1,3
O=[N+]([O-])c1ccc(NCCN2CCOCC2)c([N+](=O)[O-])c1,-9,-3,-6,0,-2,42*
Cc1ccc2nc(-c3ccc(F)cc3)c(Cc3ccccc3C(F)(F)F)n2c1,8,0,22*,.,5,-1
SMILES,MBD2 DNA inh,LEDGF integ inh,UHRF1 binding,NSD2 HMT inh,TDP2 absorb,Casp6 inh
CN(C)c1ccc(/C=C/c2ccc3c4ccccc4ccc3[n+]2-c2ccccc2)cc1,-3,-6,12,.,4,38*
CCOC(=O)C1=NN(C(=O)Nc2ccc(OC)cc2)C2C(=O)N(c3cccc(C(F)(F)F)c3)C(=O)C12 (stereo not drawn),33*,1,-3,.,-7,.
CCOc1ccc(NC(=O)C2CC(=O)N(CCc3ccccc3)C2)cc1OC (stereo not drawn),-1,0,24*,-2,10,1
CCCCNC(=O)NC1CCN(CC(=O)Nc2ccc3c(c2)OCCO3)CC1,6,-6,32*,.,-7,.
CC1=NN(C(=O)COc2ccccc2)C(O)(c2cccnc2)C1 (stereo not drawn),0,3,21*,-4,-16,4
O=C(NC[C@H]1CC[C@H]2[C@H](CN2Cc2ccccc2F)O1)C1CC1,.,.,.,.,.,2
CCCNC(=O)N1[C@H](CO)[C@H](c2ccccc2C2=CCCC2)[C@@H]1C#N,.,.,.,.,.,-1
COc1ccc(-n2nc(C(=O)NCc3ccco3)c3c4ccccc4n(C)c3c2=O)cc1,-2,-4,31*,1,-1,2
CCNC(=O)COC(=O)/C=C/c1cccc([N+](=O)[O-])c1,-3,-2,-2,-1,9,1
Cc1nn(C(C)c2nc(-c3ccccc3)no2)c(C)c1[N+](=O)[O-] (stereo not drawn),-1,-3,33*,5,-9,.
CCCCn1nnnc1C1(C)CCC(=O)N1CCCN1CCOCC1 (stereo not drawn),8,-2,22*,.,6,3
Cc1ccc2nc(-c3cccc(Br)c3)c(Cc3ccccc3C(F)(F)F)n2c1,-5,5,1,.,0,1
Cc1[nH]n(-c2ccccc2)c(=O)c1C(c1ccccc1[N+](=O)[O-])C(C#N)C#N (stereo not drawn),-3,7,0,1,75*,8
C/C(=N\NC(=O)CSCc1ccc([N+](=O)[O-])cc1)c1ccccc1,1,-7,30*,0,-6,0
Cc1ccc(C(=O)NCC(=O)OCN2C(=O)c3ccccc3C2=O)cc1C,0,6,1,-3,-13,-1
CCn1nnnc1SCC(=O)Nc1ccc2c(c1)OCO2,-3,1,2,-1,-1,.
CC(=O)N(C)C[C@H]1Oc2cc(C3=CCCC3)ccc2S(=O)(=O)N([C@@H](C)CO)C[C@@H]1C,.,.,.,.,.,2
CO[C@@H]1CN(C)C(=O)c2ccc(NC(=O)C3CC3)cc2OC[C@H](C)N(CC2CC2)C[C@H]1C,.,.,.,.,.,-2
COC(=O)C1SCC2C(=O)N(Cc3ccc(F)cc3)CC(=O)N21 (stereo not drawn),4,-2,21*,-3,2,-1
COC(=O)c1ccc2nc(-c3cccc(Cl)c3)c(Cc3cccc(Cl)c3)n2c1,5,1,23*,.,10,-1
